For experiment [1], the system named is HT-29. Kind of experiment: Cytotoxicity against human HT-29 cells after 72 hrs by MTT assay. It counts as functional, cell-based. Conditions: HT-29, 72 h. In outline: (§1)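 MTT assay: about 4 × 10³ cells per well in MEM with 10% FBS, grown 24 h at 37 °C under 5% CO₂, then exposed to compound for 72 h. MTT added to a final 5 µg/mL for 4 h at 37 °C. Three runs per cell line; IC50 is the mean of at least three determinations.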

Experiment [2] relates to A549. In words: Cytotoxicity against human A549 cells after 72 hrs by MTT assay. It counts as functional, cell-based. Conditions: A549, 72 h. An outline of the steps: (§2)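 MTT assay: about 4 × 10³ cells per well in MEM with 10% FBS, grown 24 h at 37 °C under 5% CO₂, then exposed to compound for 72 h. MTT added to a final 5 µg/mL for 4 h at 37 °C. Formazan dissolved in DMSO and absorbance read at 492 nm against 630 nm reference. Three runs per cell line; IC50 is the mean of at least three determinations.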

Experiment [3] is described as follows: Cytotoxicity against human H460 cells after 72 hrs by MTT assay. Conditions: NCI-H460, 72 h. It counts as functional, cell-based. In outline: as §1
For orientation: Tetrazolium assays rely on reduction of a dye to a coloured formazan, in cell work by metabolically active cells.

The subject of experiment [4] is WI-38. Kind of experiment: Cytotoxicity against human WI38 cells after 72 hrs by MTT assay. It is filed as cell-based. Conditions: WI-38, 72 h. An outline of the steps:
as §2

The nature of experiment [5]: Cytotoxicity against human U87MG cells after 72 hrs by MTT assay. It counts as functional, cell-based, U-87MG ATCC. Conditions: U-87 MG. An outline of the steps: as §2
The nature of experiment [6]: Cytotoxicity against human MKN45 cells after 72 hrs by MTT assay. It is filed as functional, cell-based. Conditions: MKN-45, 72 h. An outline of the steps:
as §1

The target in experiment [7] is Platelet-derived growth factor receptor alpha (Homo sapiens) (UniProt P16234). Kind of experiment: Inhibition of PDGFRalpha (unknown origin) at 10 uM after 20 mins by HTRF method. (Time-resolved FRET reads energy transfer from a long-lived donor to a nearby acceptor.)
Sequence of Platelet-derived growth factor receptor alpha (Homo sapiens) (P16234 whole entry): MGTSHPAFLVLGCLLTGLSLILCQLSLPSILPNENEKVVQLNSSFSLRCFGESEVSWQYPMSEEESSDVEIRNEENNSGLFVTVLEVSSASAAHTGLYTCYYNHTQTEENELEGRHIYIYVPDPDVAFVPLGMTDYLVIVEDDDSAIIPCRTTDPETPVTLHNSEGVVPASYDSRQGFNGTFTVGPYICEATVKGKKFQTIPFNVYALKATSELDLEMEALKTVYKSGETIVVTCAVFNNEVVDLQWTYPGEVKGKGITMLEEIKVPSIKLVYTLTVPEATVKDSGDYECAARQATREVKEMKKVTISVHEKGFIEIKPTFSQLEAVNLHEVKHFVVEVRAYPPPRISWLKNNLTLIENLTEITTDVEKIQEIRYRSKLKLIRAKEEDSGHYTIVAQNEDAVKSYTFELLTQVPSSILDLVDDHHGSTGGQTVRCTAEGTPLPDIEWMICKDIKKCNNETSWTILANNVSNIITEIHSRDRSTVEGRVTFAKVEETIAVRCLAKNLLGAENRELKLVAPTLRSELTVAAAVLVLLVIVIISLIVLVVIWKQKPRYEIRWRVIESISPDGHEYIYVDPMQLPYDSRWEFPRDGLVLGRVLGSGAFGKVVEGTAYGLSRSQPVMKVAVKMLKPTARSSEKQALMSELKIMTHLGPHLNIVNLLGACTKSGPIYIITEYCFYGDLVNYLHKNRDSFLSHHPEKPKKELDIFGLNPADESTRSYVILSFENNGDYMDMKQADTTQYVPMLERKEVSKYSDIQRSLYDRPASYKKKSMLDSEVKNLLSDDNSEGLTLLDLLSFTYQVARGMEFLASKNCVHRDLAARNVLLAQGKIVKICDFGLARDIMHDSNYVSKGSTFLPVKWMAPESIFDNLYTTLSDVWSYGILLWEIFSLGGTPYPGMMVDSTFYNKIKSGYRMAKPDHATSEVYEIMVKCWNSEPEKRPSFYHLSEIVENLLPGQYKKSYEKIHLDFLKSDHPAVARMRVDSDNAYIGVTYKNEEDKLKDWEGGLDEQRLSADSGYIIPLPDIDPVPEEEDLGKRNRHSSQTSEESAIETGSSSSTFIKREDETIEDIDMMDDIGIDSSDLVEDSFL

Take `CN(C)CCn1cnnc1-c1cc(Oc2ccc(NC(=O)N/N=C/c3c(Cl)cccc3Cl)cc2F)ccn1`: the IC50 (commonly the concentration that inhibits the measured activity by half) is 0.28 µM in experiment [1]; 1.41 µM in experiment [2]; 0.35 µM in experiment [3]; 3.32 µM in experiment [4]; above 100 µM in experiment [5]; 0.16 µM in experiment [6].
`CN(C)CCn1cnnc1-c1cc(Oc2ccc(NC(=O)N/N=C/c3ccc(O)c(F)c3)cc2F)ccn1`: the IC50 in experiment [1] was 3.31 µM; in experiment [2], 13.4 µM; in experiment [3] it was 2.62 µM; in experiment [5], above 100 µM; in experiment [6], 1.97 µM.
Taken in the same sequence, the figures for `CN(C)CCn1cnnc1-c1cc(Oc2ccc(NC(=O)N/N=C/c3ccc(O)cc3O)cc2F)ccn1` were 52.6 µM, 12.7 µM, 11.3 µM, 15.4 µM and 2.86 µM.
Turning to `COc1cc2c(Oc3ccc(NC(=O)C4(C(=O)Nc5ccc(F)cc5)CC4)cc3F)ccnc2cc1OCCCN1CCOCC1`, the inhibition (in general, the change of the read-out against control, counted positive when it falls) in experiment [7] amounted to 98.7%.
Take `COc1ccc(/C=N/NC(=O)Nc2ccc(Oc3ccnc(-c4nncn4CCN(C)C)c3)c(F)c2)c(OC)c1OC`: the IC50 in experiment [1] was 3.97 µM; in experiment [2], 6.68 µM; in experiment [3], 1.79 µM; in experiment [5] it was 7.65 µM; in experiment [6] it was 2.02 µM.
On to `Cn1ncnc1-c1cc(Oc2ccc(NC(=O)N/N=C/c3ccccc3)cc2F)ccn1`, for which the 50% inhibitory concentration (IC50) in experiment [1] was 30.2 µM; in experiment [2], above 100 µM; in experiment [3], 52.2 µM; in experiment [5] it was above 100 µM; in experiment [6] it was above 100 µM.
For the molecule `COc1ccc(/C=N/NC(=O)Nc2ccc(Oc3ccnc(-c4nncn4CCN(C)C)c3)c(F)c2)cc1O`, the IC50 in experiment [1] was 0.96 µM; in experiment [2], above 100 µM; in experiment [3], 0.62 µM; in experiment [5], above 100 µM; in experiment [6], 2.51 µM.
As to `Cc1cc(/C=N/NC(=O)Nc2ccc(Oc3ccnc(-c4nncn4CCN(C)C)c3)c(F)c2)cc(C)c1O`, the IC50 came out at 1.22 µM in experiment [1]; 1.64 µM in experiment [2]; 2.01 µM in experiment [3]; 3.61 µM in experiment [4]; 7.71 µM in experiment [5]; 1.51 µM in experiment [6].
On to `CN(C)CCn1cnnc1-c1cc(Oc2ccc(NC(=O)N/N=C/c3ccc(F)cc3Cl)cc2F)ccn1`, for which the IC50 in experiment [1] stood at 0.51 µM; in experiment [2] it was 1.12 µM; in experiment [3], 0.72 µM; in experiment [4], 2.09 µM; in experiment [5], 1.21 µM; in experiment [6], 0.87 µM.
On to `CN(C)CCn1cnnc1-c1cc(Oc2ccc(NC(=O)N/N=C/c3ccccc3[N+](=O)[O-])cc2F)ccn1`, for which the IC50 in experiment [1] turned out to be 0.95 µM; in experiment [2] it was 1.2 µM; in experiment [3] it was 1.27 µM; in experiment [4], 6.86 µM; in experiment [5] it was 7.15 µM; in experiment [6], 1.02 µM.
`CN(C)CCn1cnnc1-c1cc(Oc2ccc(NC(=O)N/N=C/c3ccc(O)c(Br)c3)cc2F)ccn1`: the IC50 was 0.45 µM in experiment [1]; 1.37 µM in experiment [2]; 0.43 µM in experiment [3]; 5.56 µM in experiment [4]; 12.4 µM in experiment [5]; 1.86 µM in experiment [6].
Turning to `CN(C)CCn1cnnc1-c1cc(Oc2ccc(NC(=O)N/N=C/c3cc(C(C)(C)C)cc(C(C)(C)C)c3O)cc2F)ccn1`, the IC50 in experiment [1] amounted to 0.68 µM; in experiment [2] it was 0.98 µM; in experiment [3], 0.59 µM; in experiment [4], 2.35 µM; in experiment [5], 0.52 µM; in experiment [6], 3.3 µM.
Regarding `CN(C)CCn1cnnc1-c1cc(Oc2ccc(NC(=O)N/N=C/c3c[nH]c4ccccc34)cc2F)ccn1`, the IC50 in experiment [1] is 1.3 µM; in experiment [2], 0.82 µM; in experiment [3], 1.63 µM; in experiment [4], 3.62 µM; in experiment [5] it was 0.69 µM; in experiment [6], 0.79 µM.
On to `CN(C)CCn1cnnc1-c1cc(Oc2ccc(NC(=O)N/N=C/c3ccc(O)c(O)c3)cc2F)ccn1`, for which the IC50 is 1.89 µM in experiment [1]; above 100 µM in experiment [2]; 1.93 µM in experiment [3]; above 100 µM in experiment [5]; 3.24 µM in experiment [6].
Consider `CNC(=O)c1cc(Oc2ccc(NC(=O)Nc3ccc(Cl)c(C(F)(F)F)c3)cc2)ccn1` [SORAFENIB], for which the IC50 in experiment [2] came out at 1.92 µM; in experiment [4], 7.54 µM; in experiment [5], 15.6 µM.
As for `CN(C)CCn1cnnc1-c1cc(Oc2ccc(NC(=O)N/N=C/c3c(O)ccc4ccccc34)cc2F)ccn1`, the IC50 is 0.67 µM in experiment [1]; 0.88 µM in experiment [2]; 0.89 µM in experiment [3]; 3.25 µM in experiment [4]; 0.62 µM in experiment [5]; 2.02 µM in experiment [6].
On to `CN(C)CCn1cnnc1-c1cc(Oc2ccc(NC(=O)N/N=C/c3ccc(O)cc3)cc2F)ccn1`, for which the IC50 in experiment [1] is 1.92 µM; in experiment [2], 3.56 µM; in experiment [3], 1.78 µM; in experiment [5] it was 7.75 µM; in experiment [6], 0.82 µM.
In the case of `CN(C)CCn1cnnc1-c1cc(Oc2ccc(NC(=O)N/N=C/c3cccc(O)c3)cc2F)ccn1`, the IC50 in experiment [1] was 0.33 µM; in experiment [2], above 100 µM; in experiment [3], 0.78 µM; in experiment [5], above 100 µM; in experiment [6], 1.37 µM.
Consider `CN(C)CCn1cnnc1-c1cc(Oc2ccc(NC(=O)N/N=C/c3cc(Br)c(O)c(Br)c3)cc2F)ccn1`, for which the IC50 was 2.67 µM in experiment [1]; above 100 µM in experiment [2]; 3.76 µM in experiment [3]; above 100 µM in experiment [5]; 4.32 µM in experiment [6].
In the case of `CN(C)CCn1cnnc1-c1cc(Oc2ccc(NC(=O)N/N=C/c3ccc(F)cc3)cc2F)ccn1`, the IC50 in experiment [1] worked out at 1.37 µM; in experiment [2], 1.79 µM; in experiment [3], 1.98 µM; in experiment [4] it was 3.98 µM; in experiment [5] it was 2.31 µM; in experiment [6] it was 1.03 µM.
For `Cn1cnnc1-c1cc(Oc2ccc(NC(=O)N/N=C/c3ccccc3)cc2F)ccn1`, the IC50 in experiment [1] came to 8.79 µM; in experiment [2] it was 7.56 µM; in experiment [3], 15.7 µM; in experiment [5] it was 36.3 µM; in experiment [6], 7.61 µM.
The matching figures for `COc1ccc(OC)c(/C=N/NC(=O)Nc2ccc(Oc3ccnc(-c4nncn4CCN(C)C)c3)c(F)c2)c1`: 2.07 µM, 1.95 µM, 2.93 µM, 6.4 µM and 1.51 µM.
The matching figures for `CN(C)CCn1cnnc1-c1cc(Oc2ccc(NC(=O)N/N=C/c3ccccc3)cc2F)ccn1`: 1.12 µM, 1.86 µM, 1.78 µM, 2.25 µM and 2.73 µM.
The matching figures for `COc1cc(/C=N/NC(=O)Nc2ccc(Oc3ccnc(-c4nncn4CCN(C)C)c3)c(F)c2)cc(OC)c1OC`: 3.62 µM, above 100 µM, 2.77 µM, 22.5 µM and 2.9 µM.
For `CN(C)CCn1cnnc1-c1cc(Oc2ccc(NC(=O)N/N=C/c3ccc(Cl)cc3)cc2F)ccn1`, the IC50 in experiment [1] stood at 0.53 µM; in experiment [2] it was 0.78 µM; in experiment [3], 0.32 µM; in experiment [4], 1.87 µM; in experiment [5], 1.37 µM; in experiment [6] it was 0.57 µM.

The record behind these values is ChEMBL document CHEMBL3259649, “Design and synthesis of novel 2-(4-(2-(dimethylamino)ethyl)-4H-1,2,4-triazol-3-yl)pyridines as potential antitumor agents” (Eur J Med Chem, 2014).
